Assay results reported in paper PMC6459613 (ACS chemical biology, 2012).
Where “and” joins values, the source holds several entries; their conditions need not be identical. Equal values may be shown once.

Tests used:
GST-JNK1 = details: read-out: IC50 for displacing biotinylated pepJIP1 from GST-JNK1; cited from earlier work
JNK [1] = details: read-out: in-vitro cell-free IC50; ATP-competitive; cited from earlier work
[2] = tested on: JNK activity in Jurkat T cells; details: cited from earlier work
JNK2α2 in HEK293T cells = test: Western blot in HEK293T cells transfected with WT-JNK2α2; format: cell-based; details: for JNK2α2 autophosphorylation: HEK293T over-expressing JNK2α2, without anisomycin
Outline: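 HEK293T cells were transfected with wild-type JNK2α2 or empty pcDNA3 vector. They were treated with DMSO or varying test compound concentrations without anisomycin, or with an ATP-competitive reference JNK inhibitor with and without anisomycin. Western blots assessed JNK2α2 autophosphorylation and c-Jun phosphorylation, from which an ED50 was estimated.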

RAW264.7 cells = details: LPS-stimulated RAW264.7 cells; cited from earlier work
[3] = tested on: JNK pathway in HEK293 cells; test: Western blot of phospho-JNK and phospho-c-Jun in anisomycin-treated HEK293 cells; format: cell-based; details: for activation (phosphorylation) of JNK isoforms / phosphorylation of c-Jun (phospho-Ser-63): HEK293, 5-100 μM, 12 hours, then anisomycin
Outline: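 HEK293 cells were pretreated for 12 hours with DMSO or test compound at 5-100 μM. The JNK pathway was then induced with anisomycin (50-100 nM) for 5-10 minutes before lysis. Western blots detected phospho-JNK and phospho-c-Jun, and an ED50 was estimated.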

MDA-MB-231 cells [4] = test: Cell viability monitored during migration and wound assays; format: cell-based, human; details: for cell viability during the migration assay: transwell assay, 50 and 100 μM; for cell viability during the wound assay: up to 200 μM
MDA-MB-231 cells [5] = test: Transwell chemotactic cell migration assay; format: cell-based, human; details: for inhibition of migration: overnight, migration in response to serum
Outline: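 Chemotactic migration of MDA-MB-231 cells was measured in transwells. Cells were treated overnight with DMSO or test compound at 50 or 100 μM, and viability was monitored. Migrated cells on the membrane underside were stained with crystal violet. Three independent repeats.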

[6] = tested on: activated JNK1, JNK2 and JNK3; format: biochemical; details: read-out: IC50 values; range over JNK1, JNK2 and JNK3; GST-c-Jun 2 μM
Outline: (§1)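 Activated JNK isoforms phosphorylated GST-c-Jun (1-221) at 2 μM across a dose range of test compound. Dose-response data were fitted to V0 = V00 − V00·i/(i+K50) + V′, where K50 is the half-maximal concentration and V′ is the residual rate at saturating inhibitor.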

WT-MKK4 = WT-MKK4 (Homo sapiens, UniProt P45983); test: Phosphorylation of inactive JNK1 by active MKK4; format: biochemical
Sequence of WT-MKK4 (P45983 whole entry): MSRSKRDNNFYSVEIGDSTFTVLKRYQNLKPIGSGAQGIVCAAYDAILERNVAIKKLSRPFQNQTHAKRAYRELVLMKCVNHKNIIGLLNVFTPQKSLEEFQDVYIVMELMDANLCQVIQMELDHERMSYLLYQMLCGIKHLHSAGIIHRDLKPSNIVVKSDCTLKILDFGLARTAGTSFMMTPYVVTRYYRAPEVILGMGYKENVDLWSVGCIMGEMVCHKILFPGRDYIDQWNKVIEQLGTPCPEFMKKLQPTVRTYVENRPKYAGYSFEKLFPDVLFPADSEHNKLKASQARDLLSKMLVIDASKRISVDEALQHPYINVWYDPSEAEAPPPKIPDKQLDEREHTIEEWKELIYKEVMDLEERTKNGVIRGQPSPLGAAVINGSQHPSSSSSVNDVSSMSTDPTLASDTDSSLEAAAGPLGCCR

JNK2α2 (Y130A) = test: c-Jun phosphorylation in HEK293T cells transfected with JNK2α2; format: cell-based; details: 0-100 μM
Outline: (§2)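 HEK293T cells were transfected with JNK2α2 DRS mutants (Y130A or C163A) or empty pcDNA3 vector and treated with test compound (0–100 μM). Western blots tracked JNK autophosphorylation and c-Jun phosphorylation, compared with non-transfected cells. Results are representative of three independent experiments.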

[7] = tested on: Akt phosphorylation mediated by JNK2α2; test: Akt phosphorylation at Ser-473 in HEK293T cells transfected with WT-JNK2α2; format: cell-based; details: HEK293T transfected with WT-JNK2α2, without anisomycin
Outline: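 Wild-type JNK2α2 was transfected into HEK293T cells. Cells were exposed to DMSO vehicle or a series of test compound concentrations, with no anisomycin stimulation. Akt activation was followed as phosphorylation at Ser-473.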

p38MAPKβ = p38MAPKβ (Homo sapiens, UniProt Q15759); test: MAP kinase selectivity assay, p38MAPKβ; format: biochemical
Sequence of p38MAPKβ (Q15759 whole entry): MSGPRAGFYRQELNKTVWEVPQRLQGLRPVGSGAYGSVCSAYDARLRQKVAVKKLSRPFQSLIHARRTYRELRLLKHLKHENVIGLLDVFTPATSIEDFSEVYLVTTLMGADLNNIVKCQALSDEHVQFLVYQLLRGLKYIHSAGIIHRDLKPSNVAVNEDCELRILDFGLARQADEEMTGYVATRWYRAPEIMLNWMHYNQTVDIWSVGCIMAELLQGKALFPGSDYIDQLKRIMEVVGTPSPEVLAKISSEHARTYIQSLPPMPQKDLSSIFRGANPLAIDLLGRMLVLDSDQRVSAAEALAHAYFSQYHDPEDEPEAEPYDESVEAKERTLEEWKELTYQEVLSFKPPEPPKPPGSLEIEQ

p38MAPKγ = p38MAPKγ (Homo sapiens, UniProt P53778); test: MAP kinase selectivity assay, p38MAPKγ; format: biochemical
Sequence of p38MAPKγ (P53778 whole entry): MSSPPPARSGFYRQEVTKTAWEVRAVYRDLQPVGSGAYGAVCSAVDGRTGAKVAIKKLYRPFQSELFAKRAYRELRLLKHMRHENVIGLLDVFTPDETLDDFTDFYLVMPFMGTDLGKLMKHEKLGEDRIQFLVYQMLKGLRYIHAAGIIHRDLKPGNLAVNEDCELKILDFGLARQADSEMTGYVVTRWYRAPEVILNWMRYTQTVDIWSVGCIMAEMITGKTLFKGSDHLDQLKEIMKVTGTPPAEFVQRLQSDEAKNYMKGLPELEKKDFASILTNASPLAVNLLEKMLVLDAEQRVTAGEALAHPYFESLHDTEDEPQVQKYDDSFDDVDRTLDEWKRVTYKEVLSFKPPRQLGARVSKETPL

JNK2α2 (C163A) = test: c-Jun phosphorylation in HEK293T cells transfected with JNK2α2; format: cell-based; details: 0-100 μM
Outline: as §2

WT-MKK7 = WT-MKK7 (Homo sapiens, UniProt P45983); test: Phosphorylation of inactive JNK1 by active MKK7; format: biochemical
Sequence of WT-MKK7 (P45983 whole entry): as the sequence (P45983 whole entry) above

JNK3 = JNK3 (Homo sapiens, UniProt P53779); test: Phosphorylation of GST-c-Jun; format: biochemical
Sequence of JNK3 (P53779 whole entry): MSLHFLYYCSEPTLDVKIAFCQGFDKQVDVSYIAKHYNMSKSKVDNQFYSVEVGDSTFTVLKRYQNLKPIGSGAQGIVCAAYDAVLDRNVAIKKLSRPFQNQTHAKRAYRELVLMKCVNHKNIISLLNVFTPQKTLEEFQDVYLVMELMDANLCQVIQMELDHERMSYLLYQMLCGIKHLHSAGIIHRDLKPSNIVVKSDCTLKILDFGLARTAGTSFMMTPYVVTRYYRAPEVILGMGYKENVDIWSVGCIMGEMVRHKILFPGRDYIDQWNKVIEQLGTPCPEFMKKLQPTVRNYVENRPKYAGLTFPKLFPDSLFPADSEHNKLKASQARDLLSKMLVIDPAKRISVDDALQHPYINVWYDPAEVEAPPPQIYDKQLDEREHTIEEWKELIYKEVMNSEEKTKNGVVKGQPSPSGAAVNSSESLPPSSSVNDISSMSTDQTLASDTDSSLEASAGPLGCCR
Outline: as §1

p38MAPKδ = p38MAPKδ (Homo sapiens, UniProt O15264); test: MAP kinase selectivity assay, p38MAPKδ; format: biochemical
Sequence of p38MAPKδ (O15264 whole entry): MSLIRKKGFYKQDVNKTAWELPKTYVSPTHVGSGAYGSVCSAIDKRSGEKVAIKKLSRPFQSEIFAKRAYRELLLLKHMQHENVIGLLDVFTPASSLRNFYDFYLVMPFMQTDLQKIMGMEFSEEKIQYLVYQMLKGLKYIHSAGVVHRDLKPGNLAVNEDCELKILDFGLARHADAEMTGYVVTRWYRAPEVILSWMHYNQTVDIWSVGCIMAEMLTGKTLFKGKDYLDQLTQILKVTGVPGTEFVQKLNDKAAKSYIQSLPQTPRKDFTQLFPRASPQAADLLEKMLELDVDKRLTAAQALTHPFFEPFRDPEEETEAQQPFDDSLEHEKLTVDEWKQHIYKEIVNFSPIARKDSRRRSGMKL

MDA-MB-231 cells [8] = test: Scratch wound closure assay; format: cell-based, human; details: 100 and 200 μM, 24 hrs post-wounding
Outline: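 MDA-MB-231 cells were pretreated with graded concentrations of test compound. A scratch wound was then made and medium was replaced with 1% FBS-containing medium. Wound closure was measured at 0 and 24 h post-wounding, with viability checked alongside. Three independent experiments.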

ERK2 = ERK2 (Homo sapiens, UniProt P28482); test: MAP kinase selectivity assay, ERK2; format: biochemical
Sequence of ERK2 (P28482 whole entry, species assumed): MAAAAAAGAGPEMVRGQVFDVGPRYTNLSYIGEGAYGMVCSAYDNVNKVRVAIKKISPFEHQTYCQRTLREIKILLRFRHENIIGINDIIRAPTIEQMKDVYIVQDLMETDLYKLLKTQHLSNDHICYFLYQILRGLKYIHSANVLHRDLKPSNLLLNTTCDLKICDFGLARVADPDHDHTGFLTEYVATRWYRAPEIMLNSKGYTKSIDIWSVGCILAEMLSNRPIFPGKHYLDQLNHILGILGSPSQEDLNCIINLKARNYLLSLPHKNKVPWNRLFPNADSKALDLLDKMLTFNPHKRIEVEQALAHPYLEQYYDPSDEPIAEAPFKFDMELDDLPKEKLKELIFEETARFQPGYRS

JNK1 = JNK1 (Homo sapiens, UniProt P45983); test: Phosphorylation of GST-c-Jun; format: biochemical
Sequence of JNK1 (P45983 whole entry): as the sequence (P45983 whole entry) above
Outline: as §1

JNK [9] = test: Steady-state kinetic analysis of c-Jun phosphorylation; format: biochemical; details: partial competitive inhibition model
Outline: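 Initial velocities were measured with c-Jun varied at 0.63-20 μM and test compound fixed at several levels (0-50 μM), with saturating MgATP at 0.5 mM. Rates came from linear least-squares fits of product versus time. Double-reciprocal plots were checked for linearity. Data were fitted by nonlinear least squares to a partial competitive inhibition equation.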

ERK2 pathway = test: ERK pathway specificity in HEK293 cells, EGF induced; format: cell-based; details: 100 μM
Outline: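 HEK293 cells received DMSO or test compound (0-100 μM) for 12 hours. The ERK pathway was then induced with 50 ng EGF for 5-10 minutes and cells were lysed. Lysates were run on 10% SDS-PAGE and western blotted for phospho-ERK and phospho-p90RSK.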

ERK1 = ERK1 (Homo sapiens, UniProt P27361); test: MAP kinase selectivity assay, ERK1; format: biochemical
Sequence of ERK1 (P27361 whole entry, species assumed): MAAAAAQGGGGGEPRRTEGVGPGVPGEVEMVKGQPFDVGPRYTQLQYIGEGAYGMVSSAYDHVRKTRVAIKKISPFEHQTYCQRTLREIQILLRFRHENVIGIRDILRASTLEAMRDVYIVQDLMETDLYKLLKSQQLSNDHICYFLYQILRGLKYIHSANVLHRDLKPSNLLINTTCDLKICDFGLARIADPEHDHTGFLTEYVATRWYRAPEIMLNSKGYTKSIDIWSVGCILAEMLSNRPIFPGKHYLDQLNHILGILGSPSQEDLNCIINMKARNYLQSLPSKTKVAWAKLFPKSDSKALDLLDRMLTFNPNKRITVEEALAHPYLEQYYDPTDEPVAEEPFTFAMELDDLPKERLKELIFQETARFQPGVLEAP

O=c1[nH]nc(Sc2ncc([N+](=O)[O-])s2)n1-c1ccc2c(c1)OCCO2 [BI-78D3]
IC50 (GST-JNK1): 500 nM

Oc1c2ccccc2c2c3c(cccc13)N=N2 [SP600125, reference compound]
IC50 (JNK [1]): 40 to 100 nM
ED50 for JNK activity [2]: ~10000 nM
JNK2α2 phosphorylation in cells stimulated using anisomycin (JNK2α2 in HEK293T cells; HEK293T over-expressing JNK2α2, with anisomycin): no longer able to inhibit
JNK2α2 autophosphorylation (JNK2α2 in HEK293T cells): autophosphorylation was inhibited

COc1cc([C@H]2O[C@H](c3ccc4c(c3)OCO4)[C@H](C)[C@H]2C)ccc1O[C@H](C)[C@@H](O)c1ccc2c(c1)OCO2 [saucerneol F]
nitric oxide (NO) production (RAW264.7 cells): inhibits nitric oxide (NO) production in a dose-dependent manner

(+)-zuonin A
activation (phosphorylation) of JNK isoforms [3]: inhibits neither JNK activation nor c-Jun phosphorylation
phosphorylation of c-Jun (phospho-Ser-63) [3]: inhibits neither JNK activation nor c-Jun phosphorylation
cell viability during the migration assay (MDA-MB-231 cells [4]): unaffected
cell viability during the wound assay (MDA-MB-231 cells [4]): unaffected
effect on cell migration (MDA-MB-231 cells [5]; 50 and 100 μM): able to mildly suppress cell migration

(−)-zuonin A
IC50 [6]: 1700 to 2900 nM
% Inhibition at Saturating (−)-zuonin A (200 μM) (WT-MKK4; 200 μM, phosphorylation of JNK): 77%
IC50 (WT-MKK4; inhibits the phosphorylation of JNK (inactive JNK1) by MKK4): ~1800 nM and 1800 nM
sensitivity of c-Jun phosphorylation (JNK2α2 (Y130A)): more sensitive
Akt phosphorylation (Ser-473) mediated by JNK2α2 [7]: able to inhibit Akt phosphorylation
% Inhibition at Saturating (−)-zuonin A (200 μM) (p38MAPKβ): 15%
activation (phosphorylation) of JNK isoforms [3]: blunts the activation of the JNK isoforms in cells in a dose-dependent manner
phosphorylation of c-Jun (phospho-Ser-63) [3]: clearly blunted
ED50 for inhibiting JNK phosphorylation ([3]; HEK293 cells, stimulation by anisomycin): around 25 μM
IC50 (p38MAPKγ): > 200000 nM
% Inhibition at Saturating (−)-zuonin A (200 μM) (p38MAPKγ; 200 μM): 10%
sensitivity of c-Jun phosphorylation (JNK2α2 (C163A)): unresponsive
cell viability during the migration assay (MDA-MB-231 cells [4]): unaffected
cell viability during the wound assay (MDA-MB-231 cells [4]): unaffected
% Inhibition at Saturating (−)-zuonin A (200 μM) (WT-MKK7; 200 μM, phosphorylation of JNK): 50%
IC50 (WT-MKK7; inhibits the phosphorylation of JNK (inactive JNK1) by MKK7): 1990 ± 150 nM
inhibition of migration (MDA-MB-231 cells [5]; 50 μM): approximately 45%
inhibition of migration (MDA-MB-231 cells [5]; 100 μM): ~80%
% Inhibition at Saturating (−)-zuonin A (200 μM) (JNK3; 200 μM): 73%
IC50 (JNK3; GST-c-Jun 2 μM): 1740 ± 160 nM
IC50 (p38MAPKδ): > 200000 nM
% Inhibition at Saturating (−)-zuonin A (200 μM) (p38MAPKδ; 200 μM): 10%
wound closure (MDA-MB-231 cells [8]): sufficient to inhibit wound closure
IC50 (ERK2): > 200000 nM
% Inhibition at Saturating (−)-zuonin A (200 μM) (ERK2; 200 μM): 10%
% Inhibition at Saturating (−)-zuonin A (200 μM) (JNK1; 200 μM): 75%
IC50 (JNK1; GST-c-Jun 2 μM): 1700 ± 260 nM
α (factor by which affinity of JNK for c-Jun is weakened) (JNK [9]): ~5
β (effect on kcat) (JNK [9]): 1
phosphorylation of ERK or its protein substrate p-90RSK (ERK2 pathway): no effect
JNK2α2 autophosphorylation (JNK2α2 in HEK293T cells): unable to inhibit JNK2α2 autophosphorylation even at a concentration of 100 μM
ED50 for phosphorylation of c-Jun mediated by over-expressed JNK2α2 (JNK2α2 in HEK293T cells; HEK293T, without anisomycin): approximately 25 μM
IC50 (ERK1): > 200000 nM
% Inhibition at Saturating (−)-zuonin A (200 μM) (ERK1; 200 μM): 10%
